Legend:
Glutamate NMDA receptor = test: Affinity for the glycine binding site on rat N-methyl-D-aspartate glutamate receptor 1, determined by displacement of the glycine site antagonist [3H]L-689,560 from rat cortical membranes; assay type: cell membranes, Membrane
Albumin = Albumin (Homo sapiens, UniProt P02768); test: Human serum albumin index was measured by retention time on an HPLC column containing human albumin
Method in brief: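 HPLC on a column containing human serum albumin. Retention volume of each compound is divided by that of a reference standard and normalized so the standard equals 100.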

[1] = target: Glutamate NMDA receptor (Rattus norvegicus) (UniProt P35439+Q00959+Q00960+Q00961+Q62645+Q8VHN2+Q9R1M7); test: Protein binding index(PBI) reflects the relative displacement of [3H]glycine from rat cortical membranes in the presence and absence of 0.2% human serum albumin; assay type: cell membranes; settings: Membrane
Method in brief: (§1)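 [³H]glycine displacement from rat cortical membranes, with and without 0.2% (w/v) human serum albumin. Separation by centrifugation. Index = IC50 with albumin / IC50 without albumin.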

Mus musculus [2] = test: Anticonvulsant activity measured by its ability to protect against audiogenic seizure in DBA/2 mice when dosed intraperitoneally 30 min prior to seizure induction.; assay type: functional; settings: ip
Method in brief: (§2)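 DBA/2 mice, compound dosed intraperitoneally 30 min before induction of audiogenic seizures. Reported as ED50 (mg/kg and μmol/kg) or as number protected/number tested at a single dose. For some compounds the test was run 10 min after dosing.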

[3] = Partition coefficient (logP); assay type: physicochemical; settings: octanol/water
Method in brief: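 Octanol/pH 7.4 buffer partition; values were either measured or calculated from tables of π values.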

Mus musculus [4] = test: Anti convulsant activity of compound was measured by its ability to protect against audiogenic seizure in DBA/2 mice when dosed intraperitoneally 30 min prior to seizure induction.; assay type: functional; settings: ip; method in brief: as §2
Rattus norvegicus = species: Rattus norvegicus; test: Clearance into cortex from rat plasma or PBS; assay type: ADME, organism-based; settings: in vivo
Method in brief: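 Rat in situ brain perfusion (Takasato method, Gratton modifications). Compound is dissolved in phosphate-buffered saline and perfused 10 s, or dissolved in rat plasma and perfused 60 s. Drug in cortex is measured and clearance from the perfusate into cortex is calculated (mL s⁻¹ g⁻¹ × 10⁴). Mean with SEM, n = 4.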

[5] = Protein binding index(PBI) is the ratio of binding affinities for the displacement of [3H]-glycine from rat cortical membranes in the presence and absence of 0.2% human serum albumin; assay type: functional, cell membranes; settings: Membrane; method in brief: as §1

Albumin, sequence (P02768 whole entry): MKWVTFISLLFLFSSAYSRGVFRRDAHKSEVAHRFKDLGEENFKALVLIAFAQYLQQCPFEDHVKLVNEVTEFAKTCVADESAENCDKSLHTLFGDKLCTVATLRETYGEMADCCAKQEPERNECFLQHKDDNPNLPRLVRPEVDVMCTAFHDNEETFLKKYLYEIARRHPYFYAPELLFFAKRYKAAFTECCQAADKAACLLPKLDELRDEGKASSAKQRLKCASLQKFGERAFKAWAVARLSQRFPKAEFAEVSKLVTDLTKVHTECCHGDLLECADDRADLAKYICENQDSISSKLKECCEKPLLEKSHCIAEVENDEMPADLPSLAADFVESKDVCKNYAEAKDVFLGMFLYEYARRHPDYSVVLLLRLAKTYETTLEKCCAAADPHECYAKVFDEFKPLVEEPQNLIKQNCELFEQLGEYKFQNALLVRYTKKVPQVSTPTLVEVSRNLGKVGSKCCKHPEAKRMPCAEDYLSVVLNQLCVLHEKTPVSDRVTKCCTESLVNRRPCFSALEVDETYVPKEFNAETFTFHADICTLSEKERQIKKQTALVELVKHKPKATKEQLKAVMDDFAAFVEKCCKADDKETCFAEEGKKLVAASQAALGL

| SMILES | IC50 (Glutamate NMDA receptor) | HSAI (Albumin) | further results |
| --- | --- | --- | --- |
| Cn1cccc1-c1c(O)nc2cc(Cl)ccc2c1O | 818 nM | 3 |  |
| Oc1nc2ccccc2c(O)c1-c1ccccc1 |  |  | PBI [1]: 3.1; ED50 (Mus musculus [2]): 10.9 mg/kg |
| CN(Cc1cccc(-c2c(O)nc3cc(Cl)ccc3c2O)c1)c1ccccc1 | 11.7 nM | 140 |  |
| O=C(c1c(O)nc2cc(Cl)ccc2c1O)C1CC1 |  | 6 | logP [3]: 0.35 |
| Oc1nc2cc(Cl)ccc2c(O)c1-c1cccc(OCC2CC2)c1 | 37.8 nM | 21 |  |
| Oc1nc2cc(Cl)ccc2c(O)c1-c1cccc(Oc2ccsc2)c1 |  |  | PBI [1]: 127; ED50 (Mus musculus [2]): 0.75 mg/kg |
| O=c1[nH]c2cc(Cl)ccc2c(O)c1-c1cccc(NCc2ccccc2)c1 | 9.6 nM | 76 |  |
| O=C(/C=C/c1c(C(=O)O)[nH]c2cc(Cl)cc(Cl)c12)Nc1ccccc1 | 1 nM | 197 | logP [3]: 2.24 |
| O=c1[nH]c2cc(Cl)ccc2c(O)c1-c1cccc(Cc2ccccc2)c1 |  | 126 | logP [3]: 2.83 |
| O=C(O)c1cccc(-c2c(O)nc3cc(Cl)ccc3c2O)c1 | 75.6 nM | 9 |  |
| CCc1cc(Cl)cc2nc(O)c(-c3ccccc3)c(O)c12 |  | 103 |  |
| CC(=O)c1cc(Cc2cccc(-c3c(O)c4ccc(Cl)cc4[nH]c3=O)c2)ccc1O | 42.7 nM | 75 |  |
| Oc1nc2cc(Cl)ccc2c(O)c1-c1ccc(F)cc1 | 658 nM | 8 |  |
| CNCc1ccc(Cc2cccc(-c3c(O)nc4cc(Cl)ccc4c3O)c2)cc1 | 124 nM | 13 |  |
| O=C(c1ccccc1)c1cccc(-c2c(O)nc3cc(Cl)ccc3c2O)c1 | 3.6 nM | 58 |  |
| CC/C=C1\NC(=O)C(c2cccc(Oc3ccccc3)c2)=C1O | 684 nM | 42 | PBI [1]: 32 |
| COc1ccc(CCOc2c(I)cc(C[C@@H](N)C(=O)O)cc2I)cc1 | 545 nM | 32 | logP [3]: 2.65; PBI [1]: 11.7 |
| COCCOCOc1ccc(Cc2cccc(-c3c(O)nc4cc(Cl)ccc4c3O)c2)cc1 | 3.6 nM | 56 |  |
| O=C(O)c1cc(O)c2c(Cl)cc(Cl)cc2n1 |  | 5 | logP [3]: -0.44; PBI [1]: 26.5 |
| O=C(O)c1cc(O)c2ccc(Cl)cc2n1 [7-CHLOROKYNURENIC ACID] |  | 2 | logP [3]: 1.15 |
| CN(C)Cc1sccc1Oc1cccc(-c2c(O)nc3cc(Cl)ccc3c2O)c1 | 32.6 nM | 13 |  |
| C=C(C)COc1cccc(-c2c(O)nc3cc(Cl)ccc3c2O)c1 | 10.9 nM | 31 |  |
| COCOc1ccc(Cc2cccc(-c3c(O)c4ccc(Cl)cc4[nH]c3=O)c2)cc1 | 2.2 nM | 78 | logP [3]: 3.34; ED50 (Mus musculus [4]): 0.5 mg/kg |
| Oc1nc2cc(Cl)ccc2c(O)c1-c1cccc(Cc2ccccc2)c1 |  |  | PBI [1]: 758; ED50 (Mus musculus [2]): 1.3 mg/kg |
| Nc1c(-c2ccccc2)c(=O)[nH]c2cc(Cl)ccc12 | 6750 nM | 7 |  |
| Oc1nc2cc(Cl)ccc2c(O)c1-c1cccc(Cc2ccc(CCN3CCOCC3)cc2)c1 | 9 nM | 49 | logP [3]: 3.01 |
| O=C1Nc2cc(Cl)ccc2CC1[N+](=O)[O-] (configuration not stated) |  | 7 | logP [3]: 0.62; ED50 (Mus musculus [2]): 13.5 mg/kg |
| O=[N+]([O-])c1cc([N+](=O)[O-])c2nc(O)c(O)nc2c1 |  | 4 |  |

| SMILES | IC50 (Glutamate NMDA receptor) | HSAI (Albumin) | further results |
| --- | --- | --- | --- |
| Cc1ccccc1Oc1cccc(-c2c(O)nc3cc(Cl)ccc3c2O)c1 | 1.3 nM | 163 |  |
| Cc1cccc(-c2c(O)nc3cc(Cl)ccc3c2O)c1 | 84 nM | 14 |  |
| Oc1nc2cc(Cl)ccc2c(O)c1-c1ccco1 |  | 6 |  |
| N[C@H](Cc1cc(I)c(OCCc2ccc(O)cc2)c(I)c1)C(=O)O | 426 nM | 16 | logP [3]: 2; PBI [1]: 41 |
| O=C(Cc1ccccc1)c1c(O)c2ccc(Cl)cc2[nH]c1=O |  | 28 | logP [3]: 1.66 |
| Oc1ccccc1-c1cc2ccc(Cl)cc2nc1O |  | 15 | PBI [1]: 8.2 |
| Oc1nc2cc(Cl)ccc2c(O)c1-c1cccc(C#Cc2ccccc2)c1 | 34.3 nM | 577 |  |
| Cc1ccc(-c2c(O)nc3cc(Cl)ccc3c2O)cc1 | 391 nM | 13 |  |
| Oc1nc2cc(Cl)ccc2c(O)c1-c1cccc(-c2ccccc2)c1 |  | 117 |  |
| Oc1nc2cc(Cl)ccc2c(O)c1-c1ccc(Oc2ccccc2)cc1 |  | 159 | ED50 (Mus musculus [2]): 8.3 mg/kg |
| COc1cccc(-c2c(O)nc3cc(Cl)ccc3c2O)c1 | 204 nM | 10 |  |
| O=C(OCCc1cccs1)c1c(O)nc2cc(Cl)ccc2c1O |  | 44 |  |
| COc1ccccc1Cc1cccc(-c2c(O)nc3cc(Cl)ccc3c2O)c1 | 8 nM | 118 |  |
| Oc1nc2cc(Cl)ccc2c2oc3ccccc3c12 |  | 70 | logP [3]: 4.34; PBI [1]: 28.5 |
| CCc1cc(Cl)cc2nc(O)c(-c3cccc(Oc4ccccc4)c3)c(O)c12 | 1.95 nM | 837 |  |
| Oc1nc2cc(Cl)ccc2c(O)c1-c1cccc(Cc2cccc3ccccc23)c1 | 27.9 nM | 629 |  |
| COC(=O)c1c(O)c2ccc(Cl)cc2[nH]c1=O |  | 3 | PBI [1]: 5.4; Cortex_Clearance (Rattus norvegicus): 2.8 ml s-1 (10e4*g)-1 |
| CCOC(=O)c1c(O)c2ccc(Cl)cc2[nH]c1=O | 16700 nM |  | logP [3]: 0.7 |
| O=C(c1ccco1)c1c(O)nc2cc(Cl)ccc2c1O |  | 3 |  |
| Oc1nc2cc(Cl)ccc2c(O)c1-c1cccc(NCc2ccsc2)c1 |  | 68 |  |
| O=c1[nH]c2ccccc2c(O)c1-c1ccccc1 | 7500 nM | 2 |  |
| Oc1nc2cc(Cl)ccc2c(O)c1-c1cccc(C2=CCc3ccccc32)c1 | 6 nM | 571 |  |
| Cc1ccc(-c2c(O)c3ccc(Cl)cc3[nH]c2=O)o1 | 481 nM | 8 | Cortex_Clearance (Rattus norvegicus): 4.4 ml s-1 (10e4*g)-1 |
| NCc1ccc(CC(=O)N[C@H]2C[C@H](C(=O)O)Nc3cc(Cl)cc(Cl)c32)cc1 | 38.5 nM | 2 | PBI [1]: 1.1; ED50 (Mus musculus [2]): 30 mg/kg |
| Nc1c(-c2ccccc2)c(O)nc2cc(Cl)ccc12 |  |  | PBI [1]: 3.7 |
| C=C(C)COc1cccc(C2=C(O)/C(=C/CC)NC2=O)c1 |  | 13 | PBI [5]: 12.1 |
| CCOC(=O)c1c(O)c2ccc(I)cc2[nH]c1=O | 30000 nM | 7 |  |

The next lines start with results.

| IC50 (Glutamate NMDA receptor) | HSAI (Albumin) | SMILES | further results |
| --- | --- | --- | --- |
| 1090 nM | 9 | O=C(c1cccs1)c1c(O)c2ccc(Cl)cc2[nH]c1=O |  |
| 2230 nM | 59 | O=C(c1c(O)nc2cc(Cl)ccc2c1O)c1csc2ccccc12 |  |
| 3000 nM | 45 | O=C(OCCc1ccsc1)c1c(O)nc2cc(Cl)ccc2c1O |  |
| 954 nM | 40 | O=C(c1ccc(Br)s1)c1c(O)nc2cc(Cl)ccc2c1O |  |
| 4.5 nM | 97 | COc1ccc(Cc2cccc(-c3c(O)c4ccc(Cl)cc4[nH]c3=O)c2)cc1 | logP [3]: 2.81; PBI [1]: 193; ED50 (Mus musculus [2]): 0.7 mg/kg |
| 421 nM | 8 | COc1ccc(-c2c(O)c3ccc(Cl)cc3[nH]c2=O)cc1 |  |
|  | 57 | Cc1cn(-c2c(O)nc3cc(Cl)ccc3c2O)c2ccccc12 |  |
|  | 260 | Oc1nc2cc(Cl)ccc2c(O)c1-c1ccc2c(c1)Oc1ccccc1O2 | logP [3]: 4.5 |
|  | 1 | CCOC(=O)c1c(O)c2ccc([N+](=O)[O-])cc2[nH]c1=O |  |
| 24 nM | 24 | O=C(CC1CCc2cc(Br)cc3[nH]c(=O)c(=O)n1c23)Nc1ccccc1 (configuration not stated) | logP [3]: 2.78 |
| 2.8 nM | 28 | O=c1[nH]c2cc(Cl)c(Cl)c([N+](=O)[O-])c2[nH]c1=O [LICOSTINEL] | ED50 (Mus musculus [2]): 3.3 mg/kg |
| 36.4 nM | 142 | O=C(CCc1c(C(=O)O)[nH]c2cc(Cl)cc(Cl)c12)Nc1ccccc1 |  |
| 2.4 nM | 267 | CSc1ccc(Cc2cccc(-c3c(O)nc4cc(Cl)ccc4c3O)c2)cc1 |  |
| 8.9 nM | 50 | Oc1nc2cc(Cl)ccc2c(O)c1-c1cccc(Cc2ccoc2)c1 |  |
| 1520 nM | 26 | O=C(c1ccc(Cl)s1)c1c(O)nc2cc(Cl)ccc2c1O |  |
| 352 nM | 11 | Oc1nc2cc(Cl)ccc2c(O)c1-c1ccsc1 |  |
| 7.8 nM | 310 | Cc1ccc(Oc2cccc(-c3c(O)nc4cc(Cl)ccc4c3O)c2)cc1 |  |
|  | 82 | O=c1[nH]c2cc(Cl)ccc2c(O)c1-c1cccc(Oc2ccsc2)c1 | logP [3]: 2.75 |
|  | 322 | Oc1nc2cc(Cl)ccc2c(O)c1-c1cccc(-n2ccc3ccccc32)c1 |  |
|  | 6 | C=CCOC(=O)c1c(O)c2ccc(Cl)cc2[nH]c1=O |  |
| 12.2 nM | 118 | Oc1nc2cc(Cl)ccc2c(O)c1-c1cccc(OCc2ccccc2)c1 |  |
|  | 213 | O=C(OCC#Cc1cccc(O)c1)c1c(O)c2ccc(Cl)cc2[nH]c1=O |  |
